Experimental findings from ChEMBL document CHEMBL1250476, “Synthesis and antifungal evaluation of novel triazole derivatives as inhibitors of cytochrome P450 14alpha-demethylase” (2010) are described below.

Common to all, as to assay type: functional
The subject of assay [1] is Candida albicans. In words: Antifungal activity against Candida albicans SC5314 after 24 hrs by micro-broth dilution method. Particulars: SC5314, 24 h. The procedure, abridged:
(§1)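 Broth microdilution per NCCLS on Candida albicans. Compounds were dissolved in DMSO, serially diluted in growth medium, inoculated and incubated at 35 °C. Growth was read at 24 h, and MIC80 was taken as the first well with about 80% growth reduction relative to the drug-free control. Values are the mean of three replicates.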
(Broth dilution looks for growth in wells or tubes with falling amounts of substance.)

Assay [2] has as its system Candida albicans. In words: Antifungal activity against Candida albicans Y0109 after 24 hrs by micro-broth dilution method. Particulars: Y0109, 24 h. An outline of the steps: as §1
The next assay concerns Kluyveromyces marxianus. In words: Antifungal activity against Candida kefyr by micro-broth dilution method. The procedure, abridged:
(§2)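 MIC80 by broth microdilution in 96-well format following NCCLS. Compounds were dissolved in DMSO, serially diluted in growth medium, inoculated and incubated at 35 °C. The endpoint was the first well with about 80% growth reduction versus the drug-free well. Values are means of three replicate tests.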

The subject of another assay is Trichophyton rubrum. The assay is described as follows: Antifungal activity against Trichophyton rubrum by micro-broth dilution method. The procedure, abridged:
as §2

A further assay deals with Aspergillus fumigatus. The assay is described as follows: Antifungal activity against Aspergillus fumigatus by micro-broth dilution method. The procedure, abridged: as §2
For another assay, the system named is Cryptococcus neoformans. In words: Antifungal activity against Cryptococcus neoformans after 72 hrs by micro-broth dilution method. The procedure, abridged:
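Cryptococcus neoformans tested by NCCLS micro-broth dilution. Compounds were dissolved in DMSO, serially diluted in medium, inoculated and incubated at 35 °C. MIC80 was read at 72 h as the first well showing approximately 80% growth reduction compared with the drug-free well. Values are the mean of three replicate tests.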

In a further assay the test system is Candida parapsilosis. The assay is described as follows: Antifungal activity against Candida parapsilosis by micro-broth dilution method. Particulars: Lodderomyces parapsilosis. An outline of the steps: as §2
The subject of another assay is Candida tropicalis. The assay is described as follows: Antifungal activity against Candida tropicalis by micro-broth dilution method. An outline of the steps:
as §2

Values after ≈ are worked out from the molar mass of the structure shown.

In general, MIC refers to the least concentration at which growth counts as inhibited. The low end stands for inhibition by little substance, the high end for a need for much substance. In the case of `CCCCCn1cc(CN(CC(O)(Cn2cncn2)c2ccc(F)cc2F)C2CC2)nn1` (stereo not given), the MIC with Candida albicans [1] was less than 0.125 mg/L; with Candida albicans [2] it was 0.0625 mg/L (≈ 0.14 µM); in the assay with Kluyveromyces marxianus, 0.25 mg/L (≈ 0.561 µM); in the assay on Trichophyton rubrum it was less than 0.125 mg/L; in the assay with Aspergillus fumigatus, greater than 64 mg/L; with Cryptococcus neoformans, 32 mg/L (≈ 71.8 µM). Besides, the MIC in the assay with Candida parapsilosis is 0.5 mg/L (≈ 1.12 µM); in the assay with Candida tropicalis, 0.25 mg/L (≈ 0.561 µM).

With `O=[N+]([O-])c1ccccc1Cn1cc(CN(CC(O)(Cn2cncn2)c2ccc(F)cc2F)C2CC2)nn1` (stereo not given), the MIC against Candida albicans [1] is 16 mg/L (≈ 31.3 µM); in the assay on Candida albicans [2], 0.0625 mg/L (≈ 0.122 µM); in the assay with Kluyveromyces marxianus, 0.0625 mg/L (≈ 0.122 µM); in the assay on Trichophyton rubrum, 4 mg/L (≈ 7.84 µM); in the assay with Aspergillus fumigatus it was greater than 64 mg/L; against Cryptococcus neoformans it was 64 mg/L (≈ 125 µM). Further, the MIC against Candida parapsilosis and in the assay with Candida tropicalis was 4 mg/L (≈ 7.84 µM) throughout.

Turning to `O=[N+]([O-])c1cccc(Cn2cc(CN(CC(O)(Cn3cncn3)c3ccc(F)cc3F)C3CC3)nn2)c1` (stereo not given), the MIC was 4 mg/L (≈ 7.84 µM) with Candida albicans [1]; 0.0625 mg/L (≈ 0.122 µM) against Candida albicans [2]; 0.0156 mg/L (≈ 0.0306 µM) with Kluyveromyces marxianus; 0.25 mg/L (≈ 0.49 µM) against Trichophyton rubrum; greater than 64 mg/L against Aspergillus fumigatus; 64 mg/L (≈ 125 µM) with Cryptococcus neoformans. The MIC was found to be 8 mg/L (≈ 15.7 µM) in the assay with Candida parapsilosis and 4 mg/L (≈ 7.84 µM) against Candida tropicalis.

For `O=[N+]([O-])c1ccc(Cn2cc(CN(CC(O)(Cn3cncn3)c3ccc(F)cc3F)C3CC3)nn2)cc1` (stereo not given), the MIC against Candida albicans [1] is less than 0.125 mg/L; in the assay on Candida albicans [2], 0.25 mg/L (≈ 0.49 µM); with Kluyveromyces marxianus, 0.0039 mg/L (≈ 0.00764 µM); against Trichophyton rubrum it was 0.5 mg/L (≈ 0.979 µM); against Aspergillus fumigatus, greater than 64 mg/L; against Cryptococcus neoformans, 16 mg/L (≈ 31.3 µM). For the same compound, the MIC worked out at 1 mg/L (≈ 1.96 µM) against Candida parapsilosis and 0.25 mg/L (≈ 0.49 µM) against Candida tropicalis.

For the compound `N#Cc1ccccc1Cn1cc(CN(CC(O)(Cn2cncn2)c2ccc(F)cc2F)C2CC2)nn1` (stereo not given), the MIC in the assay with Candida albicans [1] is 0.25 mg/L (≈ 0.51 µM); against Candida albicans [2], 16 mg/L (≈ 32.6 µM); in the assay with Kluyveromyces marxianus it was 1 mg/L (≈ 2.04 µM); against Trichophyton rubrum, 2 mg/L (≈ 4.08 µM); against Aspergillus fumigatus it was greater than 64 mg/L; in the assay with Cryptococcus neoformans, 64 mg/L (≈ 130 µM). Moreover, the MIC against Candida parapsilosis was found to be 2 mg/L (≈ 4.08 µM); with Candida tropicalis, 1 mg/L (≈ 2.04 µM).

Turning to `N#Cc1cccc(Cn2cc(CN(CC(O)(Cn3cncn3)c3ccc(F)cc3F)C3CC3)nn2)c1` (stereo not given), the MIC in the assay with Candida albicans [1] was 4 mg/L (≈ 8.15 µM); against Candida albicans [2], 4 mg/L (≈ 8.15 µM); against Kluyveromyces marxianus, 1 mg/L (≈ 2.04 µM); in the assay on Trichophyton rubrum, 4 mg/L (≈ 8.15 µM); against Aspergillus fumigatus it was greater than 64 mg/L; in the assay with Cryptococcus neoformans, 64 mg/L (≈ 130 µM). The results for the MIC in the assay on Candida parapsilosis and with Candida tropicalis were 4 mg/L (≈ 8.15 µM) and 1 mg/L (≈ 2.04 µM), respectively.

In the case of `N#Cc1ccc(Cn2cc(CN(CC(O)(Cn3cncn3)c3ccc(F)cc3F)C3CC3)nn2)cc1` (stereo not given), the MIC against Candida albicans [1] was 1 mg/L (≈ 2.04 µM); in the assay on Candida albicans [2], 0.0625 mg/L (≈ 0.127 µM); with Kluyveromyces marxianus, 1 mg/L (≈ 2.04 µM); against Trichophyton rubrum it was 4 mg/L (≈ 8.15 µM); against Aspergillus fumigatus it was greater than 64 mg/L; with Cryptococcus neoformans, 64 mg/L (≈ 130 µM). The MIC against Candida parapsilosis and in the assay on Candida tropicalis was 4 mg/L (≈ 8.15 µM) in each case.

Turning to `OC(CN(Cc1cn(Cc2c(Cl)cccc2Cl)nn1)C1CC1)(Cn1cncn1)c1ccc(F)cc1F` (stereo not given), the MIC against Candida albicans [1] is 4 mg/L (≈ 7.49 µM); against Candida albicans [2], 0.0625 mg/L (≈ 0.117 µM); with Kluyveromyces marxianus it was 0.25 mg/L (≈ 0.468 µM); in the assay on Trichophyton rubrum, 1 mg/L (≈ 1.87 µM); against Aspergillus fumigatus, greater than 64 mg/L; in the assay with Cryptococcus neoformans, 64 mg/L (≈ 120 µM). Moreover, the MIC in the assay with Candida parapsilosis and against Candida tropicalis was 4 mg/L (≈ 7.49 µM) throughout.

On to `CCc1ccc(Cn2cc(CN(CC(O)(Cn3cncn3)c3ccc(F)cc3F)C3CC3)nn2)cc1` (stereo not given), for which the MIC was 4 mg/L (≈ 8.1 µM) in the assay on Candida albicans [1]; 0.25 mg/L (≈ 0.507 µM) against Candida albicans [2]; 0.25 mg/L (≈ 0.507 µM) against Kluyveromyces marxianus; 2 mg/L (≈ 4.05 µM) against Trichophyton rubrum; greater than 64 mg/L with Aspergillus fumigatus; 1 mg/L (≈ 2.03 µM) in the assay on Cryptococcus neoformans. Moreover, the figures for the MIC in the assay on Candida parapsilosis and with Candida tropicalis were 4 mg/L (≈ 8.1 µM) and 2 mg/L (≈ 4.05 µM), respectively.

With `CC(C)(C)c1ccc(Cn2cc(CN(CC(O)(Cn3cncn3)c3ccc(F)cc3F)C3CC3)nn2)cc1` (stereo not given), the MIC is 0.0625 mg/L (≈ 0.12 µM) with Candida albicans [1]; less than 0.125 mg/L against Candida albicans [2]; 1 mg/L (≈ 1.92 µM) in the assay on Kluyveromyces marxianus; 4 mg/L (≈ 7.67 µM) in the assay with Trichophyton rubrum; greater than 64 mg/L in the assay on Aspergillus fumigatus; 4 mg/L (≈ 7.67 µM) with Cryptococcus neoformans. For the same compound, the MIC was determined as 0.25 mg/L (≈ 0.479 µM) with Candida parapsilosis and 16 mg/L (≈ 30.7 µM) in the assay on Candida tropicalis.
